Measurements taken from ChEMBL document CHEMBL1136770, “The pharmacophore of short cationic antibacterial peptides” (2003).
Converted amounts (≈) assume the structure as drawn. Non-standard residues stand in square brackets, D forms with d. Residues, ends and D or L forms follow the SMILES beside them. *: point of attachment. OBn = c1ccc(CO*)cc1

Experiments:
Type in all cases: functional
Staphylococcus aureus [1] = assay: Minimum inhibitory concentration against Staphylococcus aureus
Procedure, shortened: (§1)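 Broth microdilution, inoculum 2 × 10⁶ cfu/mL, in 1% Bacto Peptone water, overnight at 37 °C. At least three independent dilutions tested in parallel. Gentamicin susceptibility run as internal standard.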

Staphylococcus aureus [2] = assay: Minimum inhibitory concentration against methicillin-resistant Staphylococcus aureus (ATCC 33591)
[3] = test system: Staphylococcus epidermidis; assay: Minimum inhibitory concentration against methicillin-resistant Staphylococcus epidermidis (ATCC 27626)
Escherichia coli = assay: Minimum inhibitory concentration against Escherichia coli; procedure, shortened: as §1

Compound	MIC (Staphylococcus aureus [1]) [µg/mL]	MIC (Staphylococcus aureus [2]) [µg/mL]	MIC [3] [µg/mL]	MIC (Escherichia coli) [µg/mL]
COC(=O)[C@H](CCCN=C(N)N)NC(=O)[C@@H](N)Cc1c[nH]c2ccccc12 (H-Trp-Arg-OMe)	> 200	> 200	> 200	> 200
NC(N)=NCCC[C@@H](N)C(=O)N[C@H](Cc1c[nH]c2ccccc12)C(=O)OCc1ccccc1	50 (≈ 111 µM)	50 (≈ 111 µM)	20 (≈ 44.4 µM)	> 200
COC(=O)[C@H](CCCN=C(N)N)NC(=O)[C@H](Cc1c[nH]c2ccccc12)NC(=O)[C@H](Cc1c[nH]c2ccccc12)NC(=O)[C@@H](N)CCCN=C(N)N (H-RWWR-OMe)	75 (≈ 105 µM)	50 (≈ 69.7 µM)	15 (≈ 20.9 µM)	> 200
N=C(N)NCCC[C@H](NC(=O)C1CCCCC1)C(=O)N[C@@H](Cc1c[nH]c2ccccc12)C(=O)OCc1ccccc1	25 (≈ 44.6 µM)			200 (≈ 357 µM)
NC(N)=NCCC[C@H](N)C(=O)N[C@H](Cc1c[nH]c2ccccc12)C(=O)OCc1ccccc1	50 (≈ 111 µM)	50 (≈ 111 µM)	25 (≈ 55.5 µM)	> 200
H-RWWWRR-NH2	5			25
H-RRRWWW-NH2	5			5
COC(=O)[C@H](CCCN=C(N)N)NC(=O)[C@H](Cc1c[nH]c2ccccc12)NC(=O)C1CCCCC1	> 200			> 200
NCCCC[C@H](N)C(=O)N[C@@H](Cc1c[nH]c2ccccc12)C(=O)OCc1ccccc1 (H-Lys-Trp-OBn)	50 (≈ 118 µM)	25 (≈ 59.2 µM)	25 (≈ 59.2 µM)	> 200
H-WRYRW-NH2	50			100
NC(N)=NCCC[C@H](NC(=O)[C@@H](N)Cc1ccccc1)C(=O)OCc1ccccc1 (H-Phe-Arg-OBn)	> 200	200 (≈ 486 µM)	200 (≈ 486 µM)	> 200
H-WRWRWR-NH2	7.5			10
NCCCC[C@@H](N)C(=O)N[C@@H](Cc1c[nH]c2ccccc12)C(=O)OCc1ccccc1 (H-[dK]-Trp-OBn)	75 (≈ 178 µM)	50 (≈ 118 µM)	25 (≈ 59.2 µM)	> 200
NC(=O)[C@H](CCCN=C(N)N)NC(=O)[C@H](Cc1c[nH]c2ccccc12)NC(=O)[C@@H](N)CCCN=C(N)N (H-Arg-Trp-Arg-NH2)	> 200			> 200
NC(=O)[C@H](Cc1c[nH]c2ccccc12)NC(=O)[C@H](CCCN=C(N)N)NC(=O)[C@H](CCCN=C(N)N)NC(=O)[C@@H](N)Cc1c[nH]c2ccccc12 (H-WRRW-NH2)	200 (≈ 285 µM)			> 200
NC(N)=NCCC[C@H](NC(=O)[C@H](Cc1c[nH]c2ccccc12)NC(=O)[C@@H](N)CCCN=C(N)N)C(=O)N[C@@H](Cc1c[nH]c2ccccc12)C(=O)OCc1ccccc1	2.5 (≈ 3.15 µM)	2.5 (≈ 3.15 µM)	2.5 (≈ 3.15 µM)	50 (≈ 63.1 µM)
COC(=O)[C@H](CCCN=C(N)N)NC(=O)[C@H](Cc1c[nH]c2ccccc12)NC(=O)[C@@H](N)Cc1c[nH]c2ccccc12 (H-Trp-Trp-Arg-OMe)	> 200	200 (≈ 357 µM)	100 (≈ 178 µM)	> 200
N=C(N)NCCC[C@H](NC(=O)Cc1c[nH]c2ccccc12)C(=O)N[C@@H](Cc1c[nH]c2ccccc12)C(=O)OCc1ccccc1	20 (≈ 32.9 µM)			150 (≈ 247 µM)
NCCCC[C@H](N)C(=O)N[C@H](Cc1c[nH]c2ccccc12)C(=O)OCc1ccccc1 (H-Lys-[dW]-OBn)	75 (≈ 178 µM)	50 (≈ 118 µM)	25 (≈ 59.2 µM)	> 200

Compound	MIC (Staphylococcus aureus [1]) [µg/mL]	MIC (Staphylococcus aureus [2]) [µg/mL]	MIC [3] [µg/mL]	MIC (Escherichia coli) [µg/mL]
COC(=O)[C@H](CCCN=C(N)N)NC(=O)[C@H](Cc1c[nH]c2ccccc12)NC(=O)[C@H](CCCN=C(N)N)NC(=O)[C@@H](N)Cc1c[nH]c2ccccc12 (H-WRWR-OMe)	> 200	100 (≈ 139 µM)	75 (≈ 105 µM)	> 200
NC(N)=NCCC[C@@H](NC(=O)[C@H](N)Cc1c[nH]c2ccccc12)C(=O)N[C@H](Cc1c[nH]c2ccccc12)C(=O)OCc1ccccc1	5 (≈ 7.85 µM)	5 (≈ 7.85 µM)	5 (≈ 7.85 µM)	75 (≈ 118 µM)
H-WRWRW-NH2	10			15
NC(N)=NCCC[C@H](NC(=O)[C@H](N)Cc1c[nH]c2ccccc12)C(=O)N[C@@H](Cc1c[nH]c2ccccc12)C(=O)OCc1ccccc1	20 (≈ 31.4 µM)	20 (≈ 31.4 µM)	10 (≈ 15.7 µM)	75 (≈ 118 µM)
NC(N)=NCCC[C@H](N)C(=O)N[C@@H](Cc1ccccc1)C(=O)OCc1ccccc1	200 (≈ 486 µM)	200 (≈ 486 µM)	75 (≈ 182 µM)	> 200
H-WWRRRW-NH2	10			25
NC(N)=NCCC[C@H](N)C(=O)N[C@@H](Cc1c[nH]c2ccccc12)C(=O)N[C@H](CCCN=C(N)N)C(=O)N[C@H](Cc1c[nH]c2ccccc12)C(=O)OCc1ccccc1	5 (≈ 6.31 µM)	2.5 (≈ 3.15 µM)	2.5 (≈ 3.15 µM)	75 (≈ 94.6 µM)
NC(=O)[C@H](CCCN=C(N)N)NC(=O)[C@H](Cc1c[nH]c2ccccc12)NC(=O)[C@H](CCCN=C(N)N)NC(=O)[C@@H](N)Cc1c[nH]c2ccccc12 (H-WRWR-NH2)	200 (≈ 285 µM)			> 200
H-RWRWRW-NH2	5			5
NC(N)=NCCC[C@H](N)C(=O)N[C@@H](Cc1c[nH]c2ccccc12)C(=O)OCc1ccccc1	15 (≈ 33.3 µM)	15 (≈ 33.3 µM)	10 (≈ 22.2 µM)	> 200
COC(=O)[C@H](CCCN=C(N)N)NC(=O)[C@H](Cc1c[nH]c2ccccc12)NC(=O)Cc1c[nH]c2ccccc12	200 (≈ 376 µM)			200 (≈ 376 µM)
NC(=O)[C@H](Cc1c[nH]c2ccccc12)NC(=O)[C@H](CCCN=C(N)N)NC(=O)[C@@H](N)Cc1c[nH]c2ccccc12 (H-Trp-Arg-Trp-NH2)	100 (≈ 183 µM)			> 200
NC(N)=NCCC[C@@H](N)C(=O)N[C@@H](Cc1c[nH]c2ccccc12)C(=O)OCc1ccccc1	25 (≈ 55.5 µM)	25 (≈ 55.5 µM)	25 (≈ 55.5 µM)	> 200
H-WRWRY-NH2	50			100
NC(N)=NCCC[C@H](NC(=O)[C@@H](N)Cc1c[nH]c2ccccc12)C(=O)OCc1ccccc1 (H-Trp-Arg-OBn)	200 (≈ 444 µM)	75 (≈ 166 µM)	75 (≈ 166 µM)	> 200
NC(=O)[C@H](CCCN=C(N)N)NC(=O)[C@H](Cc1c[nH]c2ccccc12)NC(=O)[C@H](Cc1c[nH]c2ccccc12)NC(=O)[C@@H](N)CCCN=C(N)N (H-RWWR-NH2)	100 (≈ 142 µM)			> 200
NC(N)=NCCC[C@H](NC(=O)[C@@H](N)Cc1c[nH]c2ccccc12)C(=O)N[C@@H](Cc1c[nH]c2ccccc12)C(=O)OCc1ccccc1	5 (≈ 7.85 µM)	5 (≈ 7.85 µM)	5 (≈ 7.85 µM)	75 (≈ 118 µM)
H-RWRWR-NH2	25			200
